ChEMBL document CHEMBL4130443, “Targeting breast cancer stem cells by novel HDAC3-selective inhibitors” (Eur J Med Chem, 2017)
Active and inactive are the calls of the source. The calls are words filed in the database; no cut-off is given here.

Tests used:
MDA-MB-231 [1] = test: Inhibition of tumorogenicity of human MDA-MB-231 cells xenografted in NOD/SCID mouse injected with cells pretreated with 5 uM compound for 48 hrs assessed as reduction in tumor incidence at 100 mg/kg, po dosed via gavage once daily starting on day 2 post injection and continuing through day 12; format: functional, organism-based
Procedure, shortened: (§1)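 Cells pretreated 48 h with 5 µM compound or DMSO, trypsinized and injected at 50,000 cells/0.1 ml in 50% Matrigel into the left 4th inguinal mammary fat pad of female NOD/SCID mice (N = 10 per group). Dosed 100 mg/kg by oral gavage once daily in 0.5% methylcellulose/0.1% Tween 80 in water. Caliper volume = (width² x length) x 0.52. Incidence by log-rank test, volume at day 27 by t-test.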

[2] = molecular target: T1, Protein deacetylase HDAC6 (Homo sapiens) (UniProt Q9UBN7); test: Inhibition of human HDAC6 at 1 uM using p53 (379 to 382 residues) derived fluorogenic peptide RHKKAc
T1 sequence (whole entry): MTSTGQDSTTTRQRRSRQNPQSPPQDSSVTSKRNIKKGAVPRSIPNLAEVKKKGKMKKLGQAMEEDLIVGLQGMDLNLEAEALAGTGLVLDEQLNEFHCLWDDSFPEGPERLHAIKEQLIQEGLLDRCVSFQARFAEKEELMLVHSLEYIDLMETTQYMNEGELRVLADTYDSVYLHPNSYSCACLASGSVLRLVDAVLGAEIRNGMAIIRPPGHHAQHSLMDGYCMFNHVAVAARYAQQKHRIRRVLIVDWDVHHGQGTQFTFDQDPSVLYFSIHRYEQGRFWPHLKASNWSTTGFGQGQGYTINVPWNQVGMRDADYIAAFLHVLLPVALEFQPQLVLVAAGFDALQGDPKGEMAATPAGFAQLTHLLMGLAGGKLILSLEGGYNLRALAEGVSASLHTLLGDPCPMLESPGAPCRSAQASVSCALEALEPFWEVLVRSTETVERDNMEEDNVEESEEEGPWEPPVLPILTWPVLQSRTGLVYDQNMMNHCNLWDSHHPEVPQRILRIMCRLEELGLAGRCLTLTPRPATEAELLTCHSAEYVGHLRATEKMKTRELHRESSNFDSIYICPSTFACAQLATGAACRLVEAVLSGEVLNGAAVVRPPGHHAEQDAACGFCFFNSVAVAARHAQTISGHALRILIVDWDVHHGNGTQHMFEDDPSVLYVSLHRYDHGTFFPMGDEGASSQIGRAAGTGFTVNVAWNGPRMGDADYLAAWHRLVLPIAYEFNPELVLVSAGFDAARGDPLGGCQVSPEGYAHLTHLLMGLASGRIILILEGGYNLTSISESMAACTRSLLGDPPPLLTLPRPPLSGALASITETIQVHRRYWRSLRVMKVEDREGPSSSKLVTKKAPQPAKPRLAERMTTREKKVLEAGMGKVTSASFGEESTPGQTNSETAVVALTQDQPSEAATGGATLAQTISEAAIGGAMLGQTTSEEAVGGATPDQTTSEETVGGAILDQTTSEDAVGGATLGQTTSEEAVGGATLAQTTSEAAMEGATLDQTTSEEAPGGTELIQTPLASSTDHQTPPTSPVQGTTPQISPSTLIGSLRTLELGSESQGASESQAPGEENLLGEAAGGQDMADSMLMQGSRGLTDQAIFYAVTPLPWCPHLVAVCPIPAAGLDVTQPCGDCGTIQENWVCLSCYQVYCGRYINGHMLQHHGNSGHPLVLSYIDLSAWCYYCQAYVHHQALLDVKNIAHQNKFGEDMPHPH
Procedure, shortened: (§2)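 Isoform profiling run by a commercial vendor with compounds at 1 µM. Values are percent inhibition, each the average of two determinations.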

MDA-MB-231 [3] = test: Inhibition of mammosphere formation of human MDA-MB-231 cells incubated for 7 days; settings: MDA-MB-231, 168 h
Histone deacetylase 1 [4] = molecular target: T2, Histone deacetylase 1 (Homo sapiens, UniProt Q13547); test: Inhibition of human HDAC1 using p53 (379 to 382 residues) derived fluorogenic peptide RHKKAc
T2 sequence (Q13547 whole entry, the tested form may be a part): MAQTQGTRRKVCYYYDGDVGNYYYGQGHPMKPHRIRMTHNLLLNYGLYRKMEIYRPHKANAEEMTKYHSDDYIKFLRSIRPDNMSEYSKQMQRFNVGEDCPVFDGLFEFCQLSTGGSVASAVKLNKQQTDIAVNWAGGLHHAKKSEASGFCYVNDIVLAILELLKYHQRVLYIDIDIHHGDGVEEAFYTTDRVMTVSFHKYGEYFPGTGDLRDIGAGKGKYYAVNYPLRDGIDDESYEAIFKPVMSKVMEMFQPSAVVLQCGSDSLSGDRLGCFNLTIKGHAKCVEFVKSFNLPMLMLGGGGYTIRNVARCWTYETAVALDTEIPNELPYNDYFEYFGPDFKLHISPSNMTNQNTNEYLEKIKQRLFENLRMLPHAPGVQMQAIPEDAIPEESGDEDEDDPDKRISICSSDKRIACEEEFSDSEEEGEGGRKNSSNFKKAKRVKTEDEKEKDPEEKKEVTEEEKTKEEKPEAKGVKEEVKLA

MDA-MB-231 [5] = test: Cytotoxicity in human MDA-MB-231 cells assessed as reduction in cell viability incubated for 24 to 72 hrs by MTT assay; format: functional, cell-based
Procedure, shortened: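 MDA-MB-231 seeded 5,000 cells/well with 10% FBS, left overnight, then exposed to agents in 5% FBS for 24, 48 and 72 h. MTT added for 1 h, dye dissolved in DMSO, absorbance at 560 nm. Viability given as percent of the matching vehicle-treated control. N = 6.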

[6] = molecular target: Histone deacetylase 3 (Homo sapiens) (UniProt O15379); test: Inhibition of HDAC3 in human MDA-MB-231 cells assessed as reduction in beta-catenin expression at 0.5 to 5 uM by immunoblotting; format: cell-based
Chain of Histone deacetylase 3 (Homo sapiens) (O15379 whole entry): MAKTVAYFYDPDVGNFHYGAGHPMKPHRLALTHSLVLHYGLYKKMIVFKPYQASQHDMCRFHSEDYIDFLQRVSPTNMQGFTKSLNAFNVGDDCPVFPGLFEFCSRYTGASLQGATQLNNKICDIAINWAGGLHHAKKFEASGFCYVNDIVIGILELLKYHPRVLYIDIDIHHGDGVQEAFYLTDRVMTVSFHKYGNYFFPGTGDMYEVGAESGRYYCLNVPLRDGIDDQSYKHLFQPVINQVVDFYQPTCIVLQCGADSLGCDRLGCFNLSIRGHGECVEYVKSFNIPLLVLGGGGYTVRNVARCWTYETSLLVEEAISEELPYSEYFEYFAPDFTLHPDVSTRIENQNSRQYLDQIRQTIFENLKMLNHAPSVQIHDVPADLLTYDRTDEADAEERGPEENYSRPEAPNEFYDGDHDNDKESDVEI
Procedure, shortened: (§3)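 Monolayer cells treated in 5% FBS at graded concentrations. Lysed in SDS/EDTA/Tris pH 8.1 buffer, equal protein immunoblotted with primary antibodies 1:1000 overnight at 4°C. Detected by ECL for phospho-Akt, β-catenin and histone H3 pan/H3K9 acetylation.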

Histone deacetylase 1 [7] = molecular target: T2, Histone deacetylase 1; test: Inhibition of human HDAC1 at 1 uM using p53 (379 to 382 residues) derived fluorogenic peptide RHKKAc; procedure, shortened: as §2
[8] = molecular target: Histone deacetylase 3/Nuclear receptor corepressor 2 (HDAC3/NCoR2) (Homo sapiens, UniProt O15379); test: Inhibition of human HDAC3/NCOR2 using p53 (379 to 382 residues) derived fluorogenic peptide RHKKAc; format: protein-complex assay
Chain of Histone deacetylase 3/Nuclear receptor corepressor 2 (HDAC3/NCoR2) (O15379 whole entry, the tested form may be a part): as the sequence (O15379 whole entry) above
Chain of Histone deacetylase 3/Nuclear receptor corepressor 2 (HDAC3/NCoR2) (Q9Y618 whole entry, further chain, the tested form may be a part): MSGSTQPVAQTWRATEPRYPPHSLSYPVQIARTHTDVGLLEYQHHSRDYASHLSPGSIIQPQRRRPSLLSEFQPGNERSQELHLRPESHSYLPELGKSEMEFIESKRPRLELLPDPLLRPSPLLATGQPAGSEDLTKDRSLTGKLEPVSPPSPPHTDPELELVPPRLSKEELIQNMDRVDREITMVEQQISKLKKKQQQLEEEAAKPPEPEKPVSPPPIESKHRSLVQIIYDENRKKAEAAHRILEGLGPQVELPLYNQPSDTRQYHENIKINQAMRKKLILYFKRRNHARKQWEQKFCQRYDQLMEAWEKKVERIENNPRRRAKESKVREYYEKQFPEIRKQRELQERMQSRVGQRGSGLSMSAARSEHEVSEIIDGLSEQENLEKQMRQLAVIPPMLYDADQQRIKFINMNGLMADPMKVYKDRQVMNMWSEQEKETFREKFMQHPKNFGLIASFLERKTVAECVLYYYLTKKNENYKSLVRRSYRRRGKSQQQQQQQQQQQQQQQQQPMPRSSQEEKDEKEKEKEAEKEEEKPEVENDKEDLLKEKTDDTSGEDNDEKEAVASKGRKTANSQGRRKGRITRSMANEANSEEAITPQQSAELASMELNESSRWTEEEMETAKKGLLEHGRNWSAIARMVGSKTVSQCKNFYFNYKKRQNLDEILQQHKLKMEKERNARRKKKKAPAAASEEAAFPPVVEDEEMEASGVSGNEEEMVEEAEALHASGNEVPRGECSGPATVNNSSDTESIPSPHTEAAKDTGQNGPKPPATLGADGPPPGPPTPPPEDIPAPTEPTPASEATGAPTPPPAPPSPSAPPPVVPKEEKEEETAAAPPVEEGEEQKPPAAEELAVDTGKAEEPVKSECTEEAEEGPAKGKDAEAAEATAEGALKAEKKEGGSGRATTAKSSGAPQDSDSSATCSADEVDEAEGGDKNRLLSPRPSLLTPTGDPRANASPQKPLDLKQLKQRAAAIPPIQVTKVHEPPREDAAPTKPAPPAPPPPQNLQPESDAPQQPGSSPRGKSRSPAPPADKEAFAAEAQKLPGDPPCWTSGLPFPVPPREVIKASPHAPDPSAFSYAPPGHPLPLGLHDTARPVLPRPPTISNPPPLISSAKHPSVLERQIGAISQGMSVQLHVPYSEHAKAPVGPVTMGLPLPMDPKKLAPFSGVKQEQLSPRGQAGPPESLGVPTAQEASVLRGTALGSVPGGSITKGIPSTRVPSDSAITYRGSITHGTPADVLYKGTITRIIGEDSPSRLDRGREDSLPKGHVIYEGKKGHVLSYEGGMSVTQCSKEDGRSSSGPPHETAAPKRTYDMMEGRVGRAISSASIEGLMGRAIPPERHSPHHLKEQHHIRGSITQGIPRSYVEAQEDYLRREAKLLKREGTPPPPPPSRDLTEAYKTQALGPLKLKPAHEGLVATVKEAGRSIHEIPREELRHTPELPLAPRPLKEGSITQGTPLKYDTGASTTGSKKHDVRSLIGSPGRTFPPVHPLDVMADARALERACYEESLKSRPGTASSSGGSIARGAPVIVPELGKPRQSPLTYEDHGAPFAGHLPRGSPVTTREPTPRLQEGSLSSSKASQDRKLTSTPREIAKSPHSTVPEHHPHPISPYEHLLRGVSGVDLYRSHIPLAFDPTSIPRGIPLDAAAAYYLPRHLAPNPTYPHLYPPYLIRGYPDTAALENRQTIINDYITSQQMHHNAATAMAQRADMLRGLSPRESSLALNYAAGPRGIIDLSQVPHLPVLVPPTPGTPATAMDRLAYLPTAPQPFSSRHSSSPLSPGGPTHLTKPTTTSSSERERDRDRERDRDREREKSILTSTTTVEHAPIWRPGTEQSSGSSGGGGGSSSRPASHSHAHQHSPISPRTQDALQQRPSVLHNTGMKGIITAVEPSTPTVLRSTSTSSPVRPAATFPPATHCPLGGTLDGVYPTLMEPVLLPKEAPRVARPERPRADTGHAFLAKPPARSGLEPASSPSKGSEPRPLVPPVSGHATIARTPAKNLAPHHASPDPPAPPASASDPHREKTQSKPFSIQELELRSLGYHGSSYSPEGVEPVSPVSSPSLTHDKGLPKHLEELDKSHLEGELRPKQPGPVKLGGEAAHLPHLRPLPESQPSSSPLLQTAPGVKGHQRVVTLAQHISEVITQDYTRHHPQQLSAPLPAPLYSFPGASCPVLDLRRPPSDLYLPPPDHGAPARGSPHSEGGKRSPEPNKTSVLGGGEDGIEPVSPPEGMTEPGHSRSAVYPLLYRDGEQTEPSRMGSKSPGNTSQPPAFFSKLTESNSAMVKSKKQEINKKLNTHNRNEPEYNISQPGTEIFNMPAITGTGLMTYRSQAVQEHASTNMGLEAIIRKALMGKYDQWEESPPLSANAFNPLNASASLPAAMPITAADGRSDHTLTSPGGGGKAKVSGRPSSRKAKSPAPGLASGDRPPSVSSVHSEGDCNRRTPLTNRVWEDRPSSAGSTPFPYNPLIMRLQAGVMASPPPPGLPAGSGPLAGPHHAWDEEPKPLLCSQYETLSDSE

[9] = molecular target: Histone deacetylase 3 (Homo sapiens) (UniProt O15379); test: Inhibition of HDAC3 in human MDA-MB-231 cells assessed as increase in histone H3 acetylation at 0.5 to 5 uM by immunoblotting; format: cell-based; procedure, shortened: as §3
MDA-MB-231 [10] = test: Induction of tumor growth dela of human MDA-MB-231 cells xenografted in NOD/SCID mouse injected with cells pretreated with 5 uM compound for 48 hrs assessed as reduction in tumor volume at 100 mg/kg, po dosed via gavage once daily starting on day 2 post injection and continuing through day 26; format: functional, organism-based; procedure, shortened: as §1
Histone deacetylase 2 = Histone deacetylase 2 (Homo sapiens, UniProt Q92769); test: Inhibition of human HDAC2 using p53 (379 to 382 residues) derived fluorogenic peptide RHKKAc
Chain of Histone deacetylase 2 (Q92769 whole entry, the tested form may be a part): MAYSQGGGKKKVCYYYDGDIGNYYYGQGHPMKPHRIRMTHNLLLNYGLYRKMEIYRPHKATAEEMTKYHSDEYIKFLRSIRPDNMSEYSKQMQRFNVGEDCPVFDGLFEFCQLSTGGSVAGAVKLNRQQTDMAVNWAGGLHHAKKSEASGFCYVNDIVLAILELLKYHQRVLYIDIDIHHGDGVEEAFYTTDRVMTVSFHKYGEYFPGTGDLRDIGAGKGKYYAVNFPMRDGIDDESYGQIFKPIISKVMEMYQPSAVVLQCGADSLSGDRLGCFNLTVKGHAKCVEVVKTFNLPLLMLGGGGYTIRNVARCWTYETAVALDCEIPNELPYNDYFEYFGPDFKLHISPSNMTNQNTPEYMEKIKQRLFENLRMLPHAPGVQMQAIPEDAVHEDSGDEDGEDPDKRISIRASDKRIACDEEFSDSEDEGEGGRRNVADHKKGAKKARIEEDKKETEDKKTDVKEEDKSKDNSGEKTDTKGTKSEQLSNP

[11] = molecular target: Histone deacetylase 5 (Homo sapiens) (UniProt Q9UQL6); test: Inhibition of human HDAC5 at 1 uM using Boc-Lys(trifluoroacetyl)-AMC substrate; procedure, shortened: as §2
Chain of Histone deacetylase 5 (Homo sapiens) (Q9UQL6 whole entry): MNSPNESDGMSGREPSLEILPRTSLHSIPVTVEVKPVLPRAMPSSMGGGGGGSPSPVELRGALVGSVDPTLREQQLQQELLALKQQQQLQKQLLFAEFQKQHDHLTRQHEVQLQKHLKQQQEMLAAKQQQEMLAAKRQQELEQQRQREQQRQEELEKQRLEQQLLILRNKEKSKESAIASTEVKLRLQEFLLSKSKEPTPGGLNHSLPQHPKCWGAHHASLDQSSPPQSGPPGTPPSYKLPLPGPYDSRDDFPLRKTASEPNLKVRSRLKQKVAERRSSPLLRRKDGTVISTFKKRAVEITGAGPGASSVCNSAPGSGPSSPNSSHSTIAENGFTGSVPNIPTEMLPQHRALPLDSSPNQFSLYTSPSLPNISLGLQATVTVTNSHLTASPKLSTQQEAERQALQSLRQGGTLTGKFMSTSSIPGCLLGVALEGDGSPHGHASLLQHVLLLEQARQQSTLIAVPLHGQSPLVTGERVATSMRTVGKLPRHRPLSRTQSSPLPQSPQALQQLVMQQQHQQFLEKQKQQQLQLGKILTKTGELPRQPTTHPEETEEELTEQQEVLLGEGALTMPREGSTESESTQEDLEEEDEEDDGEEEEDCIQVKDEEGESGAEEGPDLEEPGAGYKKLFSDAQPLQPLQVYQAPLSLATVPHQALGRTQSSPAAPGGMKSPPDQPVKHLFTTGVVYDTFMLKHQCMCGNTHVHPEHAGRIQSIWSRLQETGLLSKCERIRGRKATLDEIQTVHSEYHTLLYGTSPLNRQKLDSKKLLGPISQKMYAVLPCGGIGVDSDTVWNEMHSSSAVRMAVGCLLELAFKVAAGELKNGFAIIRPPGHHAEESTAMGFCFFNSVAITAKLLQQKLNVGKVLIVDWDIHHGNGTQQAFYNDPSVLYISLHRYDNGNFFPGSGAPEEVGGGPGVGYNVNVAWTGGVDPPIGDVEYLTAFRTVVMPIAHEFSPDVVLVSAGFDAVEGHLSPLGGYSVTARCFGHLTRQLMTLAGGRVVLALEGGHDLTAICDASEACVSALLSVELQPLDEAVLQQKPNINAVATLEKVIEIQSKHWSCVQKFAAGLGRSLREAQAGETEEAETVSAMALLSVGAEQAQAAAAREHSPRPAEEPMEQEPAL

MDA-MB-231 [12] = test: Inhibition of colony formation of human MDA-MB-231 cells incubated for 48 hrs by crystal violet staining based assay; settings: MDA-MB-231, 48 h
[13] = molecular target: Histone deacetylase 3 (Homo sapiens) (UniProt O15379); test: Inhibition of HDAC3 in human MDA-MB-231 cells assessed as reduction in Akt phosphorylation at 0.5 to 5 uM by immunoblotting; format: cell-based; procedure, shortened: as §3
MDA-MB-231 [14] = test: Effect on beta-catenin mRNA expression in human MDA-MB-231 cells at 0.5 to 5 uM by RT-PCR method; format: cell-based; settings: mda-mb-231, 5 µM
Procedure, shortened: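 Monolayer cells treated at graded concentrations. Total RNA isolated with TRIzol. β-catenin mRNA assessed by RT-PCR with β-actin as reference.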

Question: CC(C)(C(=O)Nc1ccc(C(=O)Nc2ccc(F)cc2N)cc1)c1ccccc1 was tested. Which inhibition (MDA-MB-231 [1]) did it give?
Answer: Active

Question: What about the inhibition [2] of the same molecule?
Answer: 4%

Question: What about the IC50 (MDA-MB-231 [3]) of the same molecule?
Answer: 500 to 1000 nM

Question: And the IC50 (Histone deacetylase 1 [4])?
Answer: > 10000 nM

Question: And the IC50 (MDA-MB-231 [5])?
Answer: ≥ 10000 nM

Question: What about the inhibition [6] of the same molecule?
Answer: Dose-dependent effect

Question: And the inhibition (Histone deacetylase 1 [7])?
Answer: 8%

Question: And the IC50 [8]?
Answer: 350 nM

Question: And the inhibition [9]?
Answer: Dose-dependent effect

Question: And the Activity (MDA-MB-231 [10])?
Answer: Active

Question: And the IC50 (Histone deacetylase 2)?
Answer: > 10000 nM

Question: What about the inhibition [11] of the same molecule?
Answer: 0%

Question: What about the IC50 (MDA-MB-231 [12]) of the same molecule?
Answer: 500 to 1000 nM

Question: And the inhibition [13]?
Answer: Dose-dependent effect

Question: What about the Activity (MDA-MB-231 [14]) of the same molecule?
Answer: Non-Toxic
